Calls of active or inactive are those of the source. No cut-off for these calls is given here.

One assay has as its system Escherichia coli. Briefly: Antibacterial activity against Escherichia coli ATCC 25922 assessed as growth inhibition by broth microdilution method. It counts as functional, organism-based. In short, it runs like this:
(§1)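 Preliminary screen: 10 µl of each bacterial suspension spotted on Mueller-Hinton agar containing compound at 1,000 µg ml⁻¹, then incubated 37 °C for 18 h. Inocula were prepared in sterile saline at 0.5 McFarland (150 × 10⁶ CFU ml⁻¹). Compounds were dissolved in DMSO stocks and diluted twofold in Mueller-Hinton broth, final 3.91–1,000 µg ml⁻¹. MIC read in µg ml⁻¹ (CLSI 2008), with ampicillin, cefuroxime and vancomycin as reference agents.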

In the next assay the test system is Micrococcus luteus. Briefly: Antibacterial activity against Micrococcus luteus ATCC 10240 assessed as growth inhibition by broth microdilution method. It counts as functional. In outline: as §1
A further assay has as its system Bacillus cereus. Briefly: Antibacterial activity against Bacillus cereus ATCC 10876 assessed as growth inhibition by broth microdilution method. It counts as functional. In short, it runs like this:
as §1

In the next assay the test system is Bacillus subtilis. Briefly: Antibacterial activity against Bacillus subtilis ATCC 6633 assessed as growth inhibition by broth microdilution method. It counts as functional. In short, it runs like this:
as §1

The subject of assay [1] is Staphylococcus epidermidis. Briefly: Antibacterial activity against Staphylococcus epidermidis ATCC 12228 assessed as growth inhibition by broth microdilution method. The class given is functional. In short, it runs like this: as §1
Assay [2] has as its system Staphylococcus aureus. Briefly: Antibacterial activity against Staphylococcus aureus 14001 assessed as growth inhibition by broth microdilution method. It counts as functional. In short, it runs like this:
as §1

For the next assay, the system named is Pseudomonas aeruginosa. Briefly: Antibacterial activity against Pseudomonas aeruginosa ATCC 9027 assessed as growth inhibition by broth microdilution method. It counts as functional, organism-based. In outline: as §1
In assay [3] the test system is Staphylococcus aureus. Briefly: Antibacterial activity against Staphylococcus aureus ATCC 25923 assessed as growth inhibition by broth microdilution method. It counts as functional. In short, it runs like this: as §1
The next assay relates to Proteus mirabilis. Briefly: Antibacterial activity against Proteus mirabilis ATCC 12453 assessed as growth inhibition by broth microdilution method. The class given is functional, organism-based. In short, it runs like this:
as §1

For another assay, the system named is Klebsiella pneumoniae. Briefly: Antibacterial activity against Klebsiella pneumoniae ATCC 13883 assessed as growth inhibition by broth microdilution method. The class given is functional, organism-based. In short, it runs like this: as §1

In the case of `S=c1n(CN2CCOCC2)nc(-c2ccccc2)n1-c1ccc(Br)cc1`, the “growth inhibition (GI)” value with Escherichia coli, in the assay with Pseudomonas aeruginosa, with Proteus mirabilis and with Klebsiella pneumoniae was “inactive” each time. Also, the minimal bactericidal concentration (MBC) in the assay on Micrococcus luteus was 1000 µg/mL; with Bacillus cereus it was over 1000 µg/mL; in the assay with Bacillus subtilis, over 1000 µg/mL; in [1], over 1000 µg/mL; in the assay on Staphylococcus aureus [2], over 1000 µg/mL; in the assay on Staphylococcus aureus [3] it was over 1000 µg/mL. The MIC in the assay with Micrococcus luteus was found to be 250 µg/mL; with Bacillus cereus, 1000 µg/mL; in the assay on Bacillus subtilis it was 1000 µg/mL; in assay [1], 1000 µg/mL; in the assay on Staphylococcus aureus [2], 1000 µg/mL; in the assay on Staphylococcus aureus [3], 1000 µg/mL.

As for `S=c1n(CN2CCCC2)nc(-c2ccc(Cl)cc2)n1-c1ccc(Br)cc1`, the “growth inhibition (GI)” value in the assay on Escherichia coli, with Pseudomonas aeruginosa, with Proteus mirabilis and with Klebsiella pneumoniae was “inactive” throughout. Besides, the MBC was 250 µg/mL in the assay with Micrococcus luteus; over 1000 µg/mL with Bacillus cereus; 125 µg/mL in the assay with Bacillus subtilis; 1000 µg/mL in assay [1]; 1000 µg/mL with Staphylococcus aureus [2]; 500 µg/mL in the assay with Staphylococcus aureus [3]. Also, the minimum inhibitory concentration (MIC) was 7.81 µg/mL in the assay with Micrococcus luteus; 31.2 µg/mL with Bacillus cereus; 63 µg/mL with Bacillus subtilis; 31 µg/mL in assay [1]; 62.5 µg/mL in the assay on Staphylococcus aureus [2]; 31.2 µg/mL in the assay on Staphylococcus aureus [3].

For the compound `S=c1n(CN2CCOCC2)nc(-c2ccc(Cl)cc2)n1-c1ccc(Br)cc1`, the “growth inhibition (GI)” value in the assay with Escherichia coli, with Pseudomonas aeruginosa, with Proteus mirabilis and in the assay on Klebsiella pneumoniae was “inactive” throughout. For the same compound, the MBC with Micrococcus luteus is over 1000 µg/mL; in the assay with Bacillus cereus, over 1000 µg/mL; with Bacillus subtilis, 125 µg/mL; in [1], 1000 µg/mL; with Staphylococcus aureus [2], over 1000 µg/mL; in the assay on Staphylococcus aureus [3] it was 1000 µg/mL. Moreover, the MIC in the assay with Micrococcus luteus came out at 62.5 µg/mL; in the assay on Bacillus cereus, 62.5 µg/mL; in the assay with Bacillus subtilis, 125 µg/mL; in [1], 62.5 µg/mL; with Staphylococcus aureus [2], 125 µg/mL; in the assay with Staphylococcus aureus [3] it was 62.5 µg/mL.

For the compound `CCN(CC)Cn1nc(-c2ccccc2Cl)n(-c2ccc(Br)cc2)c1=S`, the “growth inhibition (GI)” value in the assay with Escherichia coli, in the assay with Pseudomonas aeruginosa, with Proteus mirabilis and in the assay on Klebsiella pneumoniae was “inactive” in each case. Moreover, the MBC was 250 µg/mL in the assay on Micrococcus luteus; over 1000 µg/mL in the assay on Bacillus cereus; 62.5 µg/mL with Bacillus subtilis; over 1000 µg/mL in assay [1]; over 1000 µg/mL in the assay on Staphylococcus aureus [2]; over 1000 µg/mL in the assay with Staphylococcus aureus [3]. In addition, the MIC in the assay on Micrococcus luteus worked out at 62.5 µg/mL; in the assay on Bacillus cereus, 62.5 µg/mL; with Bacillus subtilis, 31.2 µg/mL; in assay [1] it was 62.5 µg/mL; in the assay with Staphylococcus aureus [2] it was 125 µg/mL; in the assay on Staphylococcus aureus [3], 62.5 µg/mL.

`S=c1n(CN2CCCCC2)nc(-c2ccc(Cl)cc2)n1-c1ccc(Br)cc1`: the “growth inhibition (GI)” value in the assay with Escherichia coli, in the assay on Pseudomonas aeruginosa, with Proteus mirabilis and in the assay on Klebsiella pneumoniae was “inactive” each time. For the same compound, the MBC (with Micrococcus luteus; with Bacillus cereus; in the assay with Bacillus subtilis; in assay [1]; in the assay with Staphylococcus aureus [2]; in the assay on Staphylococcus aureus [3]) was over 1000 µg/mL throughout. In addition, the MIC (in the assay on Micrococcus luteus; in the assay on Bacillus cereus; with Bacillus subtilis; in [1]; in the assay with Staphylococcus aureus [2]; with Staphylococcus aureus [3]) was 1000 µg/mL in each case.

Source of the values: ChEMBL document CHEMBL3044979, “Microbiologically active Mannich bases derived from 1,2,4-triazoles. The effect of C-5 substituent on antibacterial activity” (2013).
